Results published in the RNAGym collection of RNA variant scans (doi:10.1126/science.aae0568).
Fewer inactive variants are shown than the library holds.

B1: tRNA (parent)
chain: GUUCCGUUGGCGUAAUGGUAACGCGUCUCCCUCCUAAGGAGAAGACUGCGGGUUCGAGUCCCGUACGGAACG

Variants of: B1
Test: yeast fitness relative to wild type (ratio to wild type); higher = fitter; tRNA-Arg(CCU), competitive growth, 37 C, YPD
Method in brief: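 For this measurement, the tRNA-Arg(CCU) gene was varied by chemical synthesis at a 3% per-site mutation rate across 69 sites, and each variant was placed at the native genomic locus in Saccharomyces cerevisiae. The pooled strains went through a 24-hour competition in YPD at 37°C in six parallel replicates, with amplicons from start and end populations read by 100-nucleotide paired-end sequencing. Darwinian fitness relative to wild type followed from the change in each genotype's frequency. Genotypes needed ≥ 100 starting reads, and estimates < 0.5 were set to 0.5.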

| Variant | yeast fitness |
| --- | --- |
| GUUCCGUUGGCGCAAUGGUAACGCGUAUCCCUCCUAAGGAGAAGACUGCGGGUUCGAGUCACGUACGGAACG | ≤ 0.5 |
| GUUCCGUUGGCGCAAUGGUAACGCGUGUCCCUCCUAAGGAGAAGACUGCGGGUUCGAGUCCCCUACGGAACG | 0.548 |
| GUUCCGUUGGCGCAAUGGUAACGCGUUUCCCUCCUAAGGAGAAGACUGCGGGUUCGAGUCCCGUACGGAACG | 0.878 |
| GUUCCGUUGGCGCAAUGGUAACGCGUCUACCUCCUAAGGAGAAGACUGCGGGUUCGAGUCCCGUACGGCACG | 0.576 |
| GUUCCGUUGGCGCAAUGGUAACGCGUCUGCCUCCUGAGGAAAAGACUGCGGGUUCGAGUCCCGUACGGAACG | ≤ 0.5 |
| GUUCCGUUGGCGCAAUGGUAACGCGUCUGCCUCCUAAGGAGAAGACUGCGGGUUCGAGUCCCGUUCGGAUCG | 0.588 |
| GUUCCGUUGGCGCAAUGGUAACGCGUCUUCCUCCUAAGGAGAAGACUGCGGGUUUGAGUCCCGUACGGAACG | ≤ 0.5 |
| GUUCCGUUGGCGCAAUGGUAACGCGUCUCAAUCCUAAGGAGAAGACUGCGGGUUCGAGUCCCGUACGGAACG | 0.532 |
| GUUCCGUUGGCGCAAUGGUAACGCGUCUCGCUCCUAUGGAGAAGACCGCGGGUUCGAGUCCCGUACGGAGCG | ≤ 0.5 |
| GUUCCGUUGGCGCAAUGGUAACGCGUCUCCAUCCUAAGGAGAAGAUUGCGGGUUCGAGUCCCGUACGGACCG | ≤ 0.5 |
| GUUCCGUUGGCGCAAUGGUAACGCGUCUCCAUCCUAAGGAGAAGACUGGGGGUUCGAGUCGCGUACGGAACG | ≤ 0.5 |
| GUUCCGUUGGCGCAAUGGUAACGCGUCUCCUUCCUAAGGAGAACACUGCGGGUUCGAGUCCCGUACGGAACG | 0.844 |
| GUUCCGUUGGCGCAAUGGUAACGCGUCUCCCUGCUAAGGGGAAGACUGCGGGUUCGAGACCCGUACGGAACG | ≤ 0.5 |
| GUUCCGUUGGCGCAAUGGUAACGCGUCUCCCUUCUAAGGAGAAGGCUGCAGGUUCGAGUCCCGUAAGGAUCG | ≤ 0.5 |
| GUUCCGUUGGCGCAAUGGUAACGCGUCUCCCUCCUAAGGAGAAGAGUGCGGGUUCGAGUCCCGUACGGAACG | 0.97 |
| GUUCCGUUGGCGCAAUGGUAACGCGUCUCCCUCCUAAGGAGAAGACUGGGGGUUCGAGUCGCGUACGGAACG | ≤ 0.5 |
| GUUCCGUUGGCGCAAUGGUAACGCGUCUCCCUCCUAAGGAGAAGACUGCGGGUUAGAGUCCCGUACGGAACG | 0.611 |
| GUUCCGUUGGCGCAAUGGUAACGCGUCUCCCUCCUAAGGAGAAGACUGCGGGUUCGAGUCCCGUAUGGAACG | 0.932 |
| GUUCCGUUGGCGCAAUAGUAAAGCAUCUCCCUCCUAAGGAGAAGACUGCGGGUUCGAGUCCCGUACGGAACG | ≤ 0.5 |

| Variant | yeast fitness |
| --- | --- |
| GUUCCGUUGGCGCAAUAGUAACGCGUCUCCCUCCUAAGGAGAAGACCGCGGGUUCGAGUCCCGUGCGGAACG | ≤ 0.5 |
| GUUCCGUUGGCGCAAUGGUAACACGUCUCCCUCCUAAGGAGAAGACUGCGGGUUCGAGUCCCGUACGGAACG | 0.759 |
| GUUCCGUUGGCGCAAUGGUAACCCGUCUCGCUCCUAAGGAGAAGACUGCGGGUUCGAGUCCCGUCCGGAACG | ≤ 0.5 |
| GUUCCGUUGGCGCAAUGGUAACGCCUGUCCCUCCUAAGGAGAAGACUGCGGGUUCGAGUCCCGUACGGAACG | 0.539 |
| GUUCCGUUGGCGCAAUGGUAACGCCUCGCCCUCCUAAGGAGAAGACUGCGGGUUCGAAUGCCGUACGGAACG | 0.622 |
| GUUCCGUUGGCGCAAUGGUAACGCGUCUCCCUCCUAAGGAGAACACUGCGGGUUCGACUCCCGUACGGAACG | 0.661 |
| GUUCCGUUGGCGCAAUGGUAACGCGUCUCCCUCCUAAGGAGAAGACUACGGGUUCGAGUCCAGUACGGAACG | 0.689 |
| GUUCCGUUGGCGCAAUGGUAACGCGUCUCCCUCCUAAGGAGAAGACUCUGGGUUCGAGUCCCGUACGGAACG | 0.772 |
| GUUCCGUUGGCGCAAUGGUAACGCGUCUCCCUCCUAAGGAGAAGACUGCGCGUUCGAGUCCCGUACAGAACG | ≤ 0.5 |
| GUUCCGUUGGCGCAAUGGUAACGCGUCUCCCUCCUAAGGAGAAGACUGCGGGUUCGAGUCCCGUACGCAACG | 0.877 |
| GUUCCGUUGGCGCAAGGGUAACGCGUCUCCCUCCUAAGGAGAAGACUGGGGGUUCGAGUCCCGUACGGAACG | 0.617 |
| GUUCCGUUGGCGCAAUGGUAACGCGGCUCCCUCCCAAGGAGAAGACUGCGGGUUCGAGUCCCAUACGGAGCG | ≤ 0.5 |
| GUUCCGUUGGCGCAAUGGUAACGCGUCUCCCCCCUAAGGGGAAGACUGCGGGUUCGAGUCCCGUACGGAACG | ≤ 0.5 |
| GUUCCGUUGGCGCAAUGGUAACGCGUCUCCCUCCAAAGGAGAAGACUGCGGGUUCGAGUCCCGUACGGAGCG | ≤ 0.5 |
| GUUCCGUUGGCGCAAUGGUAACGCGUCUCCCUCCCAAGGAGAAGACUACGGGUUCGAGUACCGUACGGAACG | ≤ 0.5 |
| GUUCCGUUGGCGCAAUGGUAACGCGUCUCCCUCCUAAGGAGAAGACCGCGGGUUCGAGUCCCGUACGGAACG | 0.905 |
| GUUCCGUUGGCGCAAUGGUAACGCGUCUCCCUCCUAAGGAGAAGACCGCGGGUUCGAGUCCUGUAUGGAACG | ≤ 0.5 |
| GUUCCGUUGGCGCAAUGGUAACGCGUCUCCCUCCUAAGGAGAAGACCGCGGGUUCGAGUCCCGGACGCAACG | ≤ 0.5 |
